Results taken from ChEMBL document CHEMBL3351236, “Prodrug oncrasin-266 improves the stability, pharmacokinetics, and safety of NSC-743380” (Bioorg Med Chem, 2014).
Activity calls are given as the source filed them. The rule behind the calls is not given here.

Tests used:
Lung [1] = assay: Drug level in lung of Balb/c mouse xenografted with human Calu3 cells assessed as aldehyde metabolite level at 60 mg/kg, iv using compound formulated in Solutol HS15 and ethyl alcohol measured after 24 hrs by HPLC/MS method; type: ADME, organism-based, Calu-3; set-up: dose 60 mg/kg, route intravenous; conditions: in vivo
Summary of the method: (§1)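 Nude mice bearing subcutaneous Calu3 xenografts, 1 mouse per treatment group. Organs and tumor were taken 24 h later and kept at −80°C, then homogenized in methanol (50 mg/ml) on ice. Homogenate was extracted with acetonitrile containing 0.2% formic acid plus an internal standard, centrifuged, and the supernatant analyzed by HPLC/MS.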

Tumour [2] = assay: Drug level in tumor of Balb/c mouse xenografted with human Calu3 cells assessed as aldehyde metabolite level at 60 mg/kg, iv using compound formulated in Solutol HS15 and ethyl alcohol measured after 24 hrs by HPLC/MS method; type: ADME, organism-based, Neoplasm, Calu-3; set-up: dose 60 mg/kg, route intravenous; conditions: in vivo; summary of the method: as §1
Kidney [3] = assay: Drug level in kidney of Balb/c mouse xenografted with human Calu3 cells assessed as aldehyde metabolite level at 60 mg/kg, iv using compound formulated in Solutol HS15 and ethyl alcohol measured after 24 hrs by HPLC/MS method; type: ADME, organism-based, Calu-3; set-up: dose 60 mg/kg, route intravenous; conditions: in vivo; summary of the method: as §1
Spleen = assay: Drug level in spleen of Balb/c mouse xenografted with human Calu3 cells assessed as aldehyde metabolite level at 60 mg/kg, iv using compound formulated in Solutol HS15 and ethyl alcohol measured after 24 hrs by HPLC/MS method; type: ADME, organism-based, Calu-3; set-up: dose 60 mg/kg, route intravenous; conditions: in vivo; summary of the method: as §1
Intestine = assay: Drug level in intestine of Balb/c mouse xenografted with human Calu3 cells assessed as aldehyde metabolite level at 60 mg/kg, iv using compound formulated in Solutol HS15 and ethyl alcohol measured after 24 hrs by HPLC/MS method; type: ADME, organism-based, Calu-3; set-up: dose 60 mg/kg, route intravenous; conditions: in vivo; summary of the method: as §1
[4] = Drug level in liver of Balb/c mouse xenografted with human Calu3 cells at 60 mg/kg, iv using compound formulated in Solutol HS15 and ethyl alcohol measured after 24 hrs by HPLC/MS method; type: ADME, organism-based, Calu-3; set-up: dose 60 mg/kg, route intravenous; conditions: read-out: Drug uptake; summary of the method: as §1
Liver [5] = assay: Drug level in liver of Balb/c mouse xenografted with human Calu3 cells assessed as oncrasin-72 level at 60 mg/kg, iv using compound formulated in Solutol HS15 and ethyl alcohol measured after 24 hrs by HPLC/MS method; type: ADME, organism-based, Calu-3; set-up: dose 60 mg/kg, route intravenous; conditions: in vivo; summary of the method: as §1
Lung [6] = assay: Drug level in lung of Balb/c mouse xenografted with human Calu3 cells assessed as oncrasin-72 level at 60 mg/kg, iv using compound formulated in Solutol HS15 and ethyl alcohol measured after 24 hrs by HPLC/MS method; type: ADME, organism-based, Calu-3; set-up: dose 60 mg/kg, route intravenous; conditions: in vivo; summary of the method: as §1
Tumour [7] = assay: Drug level in tumor of Balb/c mouse xenografted with human Calu3 cells assessed as oncrasin-72 level at 60 mg/kg, iv using compound formulated in Solutol HS15 and ethyl alcohol measured after 24 hrs by HPLC/MS method; type: ADME, organism-based, Neoplasm, Calu-3; set-up: dose 60 mg/kg, route intravenous; conditions: in vivo; summary of the method: as §1
Kidney [8] = assay: Drug level in kidney of Balb/c mouse xenografted with human Calu3 cells assessed as oncrasin-72 level at 60 mg/kg, iv using compound formulated in Solutol HS15 and ethyl alcohol measured after 24 hrs by HPLC/MS method; type: ADME, organism-based, Calu-3; set-up: dose 60 mg/kg, route intravenous; conditions: in vivo; summary of the method: as §1
Mus musculus [9] = assay: Toxicity in Balb/c mouse assessed as mortality level at 300 mg/kg, ip using compound formulated in Solutol HS15 and ethyl alcohol measured after 1 day; type: organism-based; set-up: dose 300 mg/kg, route intraperitoneal; conditions: in vivo, 24 h
Summary of the method: (§2)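 Acute toxicity: 3 Balb/c mice (7–8 weeks) per group, given i.p. 300 mg/kg on day 1 and again on day 2. Deaths were recorded by day; survivors were followed for 2 weeks.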

Mus musculus [10] = assay: Toxicity in Balb/c mouse assessed as survival at 300 mg/kg, ip using compound formulated in Solutol HS15 and ethyl alcohol; type: organism-based; set-up: dose 300 mg/kg, route intraperitoneal; conditions: in vivo; summary of the method: as §2
Mus musculus [11] = assay: Toxicity in Balb/c mouse assessed as mortality at 150 mg/kg, ip dosed daily for 3 days using compound formulated in Solutol HS15 and ethyl alcohol measured on day 5; type: organism-based; set-up: dose 150 mg/kg, route intraperitoneal; conditions: in vivo, 72 h
Mus musculus [12] = assay: Toxicity in Balb/c mouse assessed as serum AST level at 150 mg/kg, ip dosed daily for 3 days using compound formulated in Solutol HS15 and ethyl alcohol measured on day 6; type: organism-based; set-up: dose 150 mg/kg, route intraperitoneal; conditions: in vivo, 72 h
Mus musculus [13] = assay: Toxicity in Balb/c mouse assessed as serum ALT level at 150 mg/kg, ip dosed daily for 3 days using compound formulated in Solutol HS15 and ethyl alcohol measured on day 6; type: organism-based; set-up: dose 150 mg/kg, route intraperitoneal; conditions: in vivo, 72 h
Mus musculus [14] = assay: Toxicity in Balb/c mouse assessed as serum ALP level at 150 mg/kg, ip dosed daily for 3 days using compound formulated in Solutol HS15 and ethyl alcohol measured on day 6; type: organism-based; set-up: dose 150 mg/kg, route intraperitoneal; conditions: in vivo, 72 h
Mus musculus [15] = assay: Toxicity in Balb/c mouse assessed as serum ALT level at 25 mg/kg, ip dosed daily for 8 days using compound formulated in Solutol HS15 and ethyl alcohol measured on day 6; type: organism-based; set-up: dose 25 mg/kg, route intraperitoneal; conditions: in vivo, 192 h
Mus musculus [16] = assay: Toxicity in Balb/c mouse assessed as serum ALP level at 25 mg/kg, ip dosed daily for 8 days using compound formulated in Solutol HS15 and ethyl alcohol measured on day 6; type: organism-based; set-up: dose 25 mg/kg, route intraperitoneal; conditions: in vivo, 192 h
Mus musculus [17] = assay: Toxicity in Balb/c mouse assessed as changes in blood cell parameters at 150 mg/kg, ip dosed daily for 3 days using compound formulated in Solutol HS15 and ethyl alcohol measured after 48 hrs; type: organism-based; set-up: dose 150 mg/kg, route intraperitoneal; conditions: in vivo
[18] = Pro-drug conversion in pH 7.4 PBS solution assessed as oncrasin-72 release at 0.5 mg/ml by HPLC method; type: ADME; conditions: buffer, TDE = time-dependent effect
Summary of the method: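 Stock in DMSO/acetonitrile was diluted in PBS pH 7.4 to 0.5 mg/ml, with final 12% DMSO and 18% acetonitrile. Incubated at 37°C for up to 24 h. Aliquots taken at 0.5, 1, 3, 6 and 24 h were held at −20°C, then diluted 50-fold in acetonitrile for HPLC. One of two experiments shown.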

Plasma = assay: Pro-drug conversion in human plasma assessed as oncrasin-72 release by HPLC method; type: ADME, cell-free
NCI-H157 = assay: Anticancer activity against human NCI-H157 cells at 0.03 to 30 uM by sulforhodamine B assay; type: functional, cell-based
Summary of the method: (§3)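 Sulforhodamine B viability assay on lung cancer cells exposed to a range of compound concentrations for 3 days. Untreated reference: DMSO-treated cells set as 100. Values are mean ± SD of quadruplicate wells.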

NCI-H460 = assay: Anticancer activity against human H460 cells at 0.03 to 30 uM by sulforhodamine B assay; type: functional, cell-based; summary of the method: as §3
Calu-3 = assay: Anticancer activity against human Calu3 cells at 0.03 to 30 uM by sulforhodamine B assay; type: functional, cell-based; summary of the method: as §3
NCI-H1299 = assay: Anticancer activity against human H1299 cells at 0.03 to 30 uM by sulforhodamine B assay; type: functional, cell-based; summary of the method: as §3
[19] = Stability in powder form in non-evacuated chambers at 37 degC after 1 to 14 days by HPLC method; type: physicochemical
Summary of the method: (§4)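 Powders were kept at 4°C, room temperature (21°C) or 37°C and sampled for up to 90 days. Each aliquot was dissolved in DMSO, diluted with 9 volumes acetonitrile, and analyzed by HPLC for purity.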

[20] = Stability in powder form in non-evacuated chambers at room temperature by HPLC method; type: physicochemical; summary of the method: as §4
[21] = Stability in powder form in non-evacuated chambers at 4 degC by HPLC method; type: physicochemical; summary of the method: as §4
[22] = Stability in powder form in non-evacuated chambers at 37 degC after 90 days by HPLC method; type: physicochemical; conditions: read-out: Stability; summary of the method: as §4
[23] = Stability in stock solution with Solutol HS15 and ethyl alcohol solvent at room temperature by HPLC method; type: physicochemical
Summary of the method: (§5)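 Stock solutions were made by dissolving compound in 75% (w/v) Solutol HS15 in ethanol (about 20% v/v ethanol). Final concentrations were 8 mg/ml for prodrug and 5 mg/ml for parent. Stocks were stored at 4°C or room temperature; aliquots were frozen at −20°C before HPLC.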

[24] = Stability in stock solution with Solutol HS15 and ethyl alcohol solvent at 4 degC by HPLC method; type: physicochemical; summary of the method: as §5
[25] = Stability in injectable solution with Solutol HS15 and ethyl alcohol and 0.9% NaCl assessed as drug hydrolysis within 7 hrs at room temperature by HPLC method; type: physicochemical; conditions: injectable solution; read-out: Drug degradation
[26] = Stability in injectable solution with Solutol HS15 and ethyl alcohol and 0.9% NaCl assessed as drug hydrolysis within 7 hrs at 37 degC by HPLC method; type: physicochemical; conditions: read-out: Drug degradation
[27] = Half life in Balb/c mouse at 25 mg/kg, iv using compound formulated in Solutol HS15 and ethyl alcohol by HPLC/MS method; type: ADME, organism-based; set-up: dose 25 mg/kg, route intravenous; conditions: in vivo
Summary of the method: (§6)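 Balb/c mice received 25 mg/kg by tail vein in Solutol HS15/ethanol vehicle. Blood was drawn from the tail vein at 0, 1, 2, 3.5, 7 and 24 h, 3 mice per time point, into lithium-heparin tubes. Plasma (50 µl) was precipitated with 150 µl acetonitrile containing 0.2% formic acid and internal standard, iced 15 min, centrifuged, and the supernatant analyzed by HPLC/MS for parent and released drug.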

Mus musculus [28] = assay: Half life in Balb/c mouse assessed as oncrasin-72 release at 25 mg/kg, iv using compound formulated in Solutol HS15 and ethyl alcohol by HPLC/MS method; type: ADME, organism-based; set-up: dose 25 mg/kg, route intravenous; conditions: in vivo; summary of the method: as §6
Liver [29] = assay: Drug level in liver of Balb/c mouse xenografted with human Calu3 cells assessed as aldehyde metabolite level at 60 mg/kg, iv using compound formulated in Solutol HS15 and ethyl alcohol measured after 24 hrs by HPLC/MS method; type: ADME, organism-based, Calu-3; set-up: dose 60 mg/kg, route intravenous; conditions: in vivo; summary of the method: as §1
Mus musculus [30] = assay: Toxicity in Balb/c mouse assessed as serum AST level at 25 mg/kg, ip dosed daily for 8 days using compound formulated in Solutol HS15 and ethyl alcohol; conditions: in vivo, 192 h
Mus musculus [31] = assay: Toxicity in Balb/c mouse assessed as histopathological changes in liver at 150 mg/kg, ip dosed once using compound formulated in Solutol HS15 and ethyl alcohol measured after 48 hrs; conditions: in vivo

O=C(CC1CCCCC1)OCc1cn(Cc2cccc(Cl)c2)c2ccccc12
Drug uptake (Lung [1]): 68.4 µg/g
Drug uptake (Tumour [2]): 4.4 µg/g
Drug uptake (Kidney [3]): 26.5 µg/g
Drug uptake (Spleen): 34 µg/g
Drug uptake (Intestine): 5.9 µg/g
concentration at 24 h [4]: 157000 ng/g
Drug uptake (Liver [5]): 12.6 µg/g
Drug uptake (Lung [6]): 7.7 µg/g
Drug uptake (Tumour [7]): 4.7 µg/g
Drug uptake (Kidney [8]): 7.3 µg/g
Activity (Mus musculus [9]): Toxic
Survival (Mus musculus [10]): 2 weeks
Activity (Mus musculus [11]): Non-toxic
Activity (Mus musculus [12]): 325.5 U/L
Activity (Mus musculus [13]): 115.5 U/L
Activity (Mus musculus [14]): 50 U/L
Activity (Mus musculus [15]): 36.3 U/L
Activity (Mus musculus [16]): 76 U/L
Activity (Mus musculus [17]): Non-toxic
Drug metabolism [18]: tde
Drug metabolism (Plasma): metabolite_detected
Activity (NCI-H157): Active
Activity (NCI-H460): Active
Activity (Calu-3): Active
Activity (NCI-H1299): inactive
Stability [19]: Stable
Stability [20]: 90 days
Stability [21]: 90 days
remaining at 2160 h [22]: < 5%
Stability [23]: 2 weeks
Stability [24]: 4 weeks
degraded at 7 h [25]: 10%
degraded at 7 h [26]: > 10%
half-life [27]: 1 h
t1/2 (Mus musculus [28]): 1.25 h
Drug uptake (Liver [29]): 14.9 µg/g
Activity (Mus musculus [30]): 94 U/L
Activity (Mus musculus [31]): Non-toxic
